From article PMC12373759 (Communications Medicine, 2025)
Values joined by “and” are separate entries in the source; they are usually repeats but may differ in a detail not shown here. Identical values can stand only once. Bridge positions count the residues as written; N and C are the ends. Square brackets hold non-standard residues; d marks the D form. Peptide text beside a SMILES is read from it. * marks the point of attachment. DOTA = O=C(O)CN1CCN(CC(=O)O)CCN(CC(=O)*)CCN(CC(=O)O)CC1; Thr(ol) = C[C@@H](O)[C@H](N)CO

Assays:
[1] = cited from earlier work
[2] = Shelf-life / stability in normal saline; assay type: physicochemical
Outline: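 Shelf-life: radiotracer kept in normal saline at room temperature and examined for up to 4 h.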

[3] = molecular target: T1, recombinant human V1b receptor (Homo sapiens, UniProt P47901); test: In-vitro receptor binding assay
T1 sequence (P47901 1-424): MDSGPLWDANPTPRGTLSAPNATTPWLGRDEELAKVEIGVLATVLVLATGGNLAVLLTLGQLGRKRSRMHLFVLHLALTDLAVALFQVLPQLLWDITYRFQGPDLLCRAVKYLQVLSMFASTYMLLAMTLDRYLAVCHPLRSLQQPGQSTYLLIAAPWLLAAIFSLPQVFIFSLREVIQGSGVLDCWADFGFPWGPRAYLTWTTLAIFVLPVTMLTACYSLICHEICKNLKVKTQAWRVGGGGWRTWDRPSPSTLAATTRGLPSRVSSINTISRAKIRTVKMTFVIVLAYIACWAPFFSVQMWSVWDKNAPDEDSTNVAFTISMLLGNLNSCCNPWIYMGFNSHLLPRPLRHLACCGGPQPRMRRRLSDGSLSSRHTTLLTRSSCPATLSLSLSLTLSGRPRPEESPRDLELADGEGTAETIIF

Sterility test = details: no visible growth or turbidity for up to 14 days
corticotropinoma = details: cited from earlier work
[4] = Stability in human serum at 37 °C; assay type: in vitro ADME
[5] = Ex vivo biodistribution in healthy Wistar rats
Outline: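 Nine healthy male Wistar rats (16 weeks, 274 ± 13 g) each received 8 ± 1.1 MBq radiotracer IV via the penile vein. Under ketamine (40 mg/kg) plus xylazine (4 mg/kg) anaesthesia, rats were killed by cervical dislocation at 30, 60 and 120 min (n = 3 per time). Organs were weighed and gamma-counted (NaI(Tl)). %ID/g used injected counts corrected for injection-site and syringe residues. Blood pool was taken as 7% of body weight. Mean ± SD.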

[6] = Plasma protein binding, TCA precipitation method; assay type: in vitro ADME; details: 37 °C, 10% TCA
Endotoxin test = details: V = 2 mL, dilution factor 10; limit <175 EU/V
Outline: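 Chromogenic endotoxin assay per USP 85 on the in-house-prepared radiotracer. Results and the acceptance limit are expressed as endotoxin units per injection volume (EU/V).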

corticotropinomas = details: PET/CT; cited from earlier work

Compound: Desmopressin
- plasma half-life [1]: ~ 55 min

Compound: C[C@@H](O)[C@@H](CO)NC(=O)[C@@H](CCCNC(=N)N)NC(=O)[C@@H]1CCCN1C(=O)[C@@H]1CSSC[C@H](NC(=O)[C@H](Cc2ccccc2)NC(=O)CN2CCN(CC(=O)O)CCN(CC(=O)O)CCN(CC(=O)O)CC2)C(=O)N[C@@H](Cc2ccc(O)cc2)C(=O)N[C@@H](Cc2ccccc2)C(=O)N[C@@H](CCC(N)=O)C(=O)N[C@@H](CC(N)=O)C(=O)N1 [[^68Ga]Ga-DOTA-mDesmo, metal not drawn] ({DOTA}-FCYFQNCP[dR][Thr(ol)]; disulfide 2-7)
- stability (single radio peak at Rf 0.0) ([2]; PBS, 37 °C): up to 4 h
- shelf-life (single radio peak at Rf 0.0) ([2]; normal saline, room temperature): up to 4 h
- Binding (%) (Mean ± SD) ([3]; V1b 15.6 nM, tracer 0.3 µM): 5.1 ± 1.3%
- Binding (%) (Mean ± SD) ([3]; V1b 62.5 nM, tracer 0.3 µM): 25.7 ± 2.4%
- Binding (%) (Mean ± SD) ([3]; V1b 125 nM, tracer 0.3 µM): 30.7 ± 1.9%
- Binding (%) (Mean ± SD) ([3]; V1b 250 nM, tracer 0.3 µM): 44 ± 2.2%
- Binding (%) (Mean ± SD) ([3]; V1b 250 nM, tracer 0.3 µM + cold DOTA-mDesmo 5 µM): 38.8 ± 1.7%
- Binding (%) (Mean ± SD) ([3]; V1b 250 nM, tracer 0.3 µM + cold DOTA-mDesmo 20 µM): 22% and 22.1 ± 2.1%
- sterility (Sterility test): sterile
- uptake in the pituitary of patients with ECS (corticotropinoma; 4 patients of ECS): no uptake
- diagnostic accuracy (corticotropinoma; PET/CT, 24 patients of CD): 100%
- patients of CD in whom the pituitary tumor was localized (corticotropinoma; of 24 patients of CD): 24 patients
- stability (single radio peak at Rf 0.0) [4]: up to 4 h
- total blood pool, share of the injected activity ([5]; 120 min, blood volume assumed 7% of body weight): ~ 3%
- route of excretion ([5]; rat, in vivo): primarily excreted via the renal route
- clearance from muscles, lungs, adrenals, liver, pancreas, spleen and heart ([5]; time following administration): ≤ 120 min
- fraction unbound at 1 h [6]: 0.344
- endotoxin value (Endotoxin test): 8.6 ± 1.2 EU/V

Compound: OC[C@H]1OC(O)[C@H]([18F])[C@@H](O)[C@@H]1O (some centres unmarked) [[^18F]FDG]
- sensitivity for corticotropinomas (corticotropinomas): 40%
